Experimental data: the EternaBench riboswitch data

Test system: MS2 coat protein
Assay: apparent Kd, MS2 coat protein; higher = weaker binding; RNA-MaP array; FMN 200 µM where present
Summary of the method: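 The titrant was SNAP-549-labelled MS2 coat protein, run from 0.7 or 1.5 nM in doubling steps to 3 µM. It was applied to designs transcribed by stalled E. coli RNA polymerase on Illumina sequencing-chip clusters, without ligand first and then with constant ligand, in 100 mM Tris-HCl pH 7.5, 80 mM KCl, 4 mM MgCl2, BSA, DTT, yeast tRNA and Tween-20. The apparent Kd is the median of filtered per-cluster binding-curve fits, with green signal normalised to red-channel RNA signal and control-cluster median Fmax.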

[1] = designed as: OFF switch for flavin mononucleotide, no ligand
[2] = ligand present: flavin mononucleotide, designed as: OFF switch for flavin mononucleotide
[3] = designed as: ON switch for flavin mononucleotide, no ligand
[4] = ligand present: flavin mononucleotide, designed as: ON switch for flavin mononucleotide

| Sequence | apparent Kd [1] [nM] | apparent Kd [2] [nM] | apparent Kd [3] [nM] | apparent Kd [4] [nM] |
| --- | --- | --- | --- | --- |
| UAAAAGUCAGGAUAUGCGAGAGAUUGAAGUGUGGCAAGGUAGCAGAAGGGACAUGAGGAUCACCCAUGUGUGGC | 52.4 | 115 |  |  |
| UAAACACCCUCAUGUACCUGAGGACAUGAGGAUCACCCAUGUAAGGAUAUAGCCAUUAAAUCUAACUAGAAGGUAUAGGAAAUC | 865 | 529 |  |  |
| UAAACACCCUCAUGUGCCUGAGGACAUGAGGAUCACCCAUGUAAGGAUAUAGCCAUUAAAUCUAACUAGAAGGUAUAGGAAAUC | 597 | 476 |  |  |
| UAAAGUUAAGGAGGAUAUUACAUGAGGAUCACCCAUGUAAUGGGCUCGGUGUAAGAAGGCCUUGAGUCGAAGUUUCGGAUAAGG | 9.05 | 18.6 |  |  |
| UAAAUGUGAGGAUAUCAGGUGUGCUAGCGAACUGGUACAUCUGAGAAGGCACAUGAGGAUCACCCAUGUUCCUU | 17 | 61.5 |  |  |
| UAAAUUAACAAGAAGGCUAACAUGAGGAUCACCCAUGUUGUACAUGGAUAUAGAGGAUAUUGAUAAUAAUUUUUUAUCAUAAUU | 17.6 | 16.5 |  |  |
| UAAGAUUAUGUAGGAUAUGGUUAUCUAUGUCUAGUUACUAGACAUAGAUAACCAGAAGGACAUGAGGAUCACCCAUGUUGAACG | 7.73 | 16.9 |  |  |
| UAAGUAAGUGCAGGAUAUUUAAGAAGAACAUGAGGAUCACCCAUGUGAGGAUCACCCAUGUAAAAGGAGAAGGGCAGAGUAUGA | 960 | 1220 |  |  |
| UAAUAAUAAUAAUAGCAGAAUUACAUGAGGAUCACCCAUGUAUAGGAUAUCGUCAGGAAUACUGACGAGAAGGAUACAAACUGC | 17.6 | 21.9 |  |  |
| UAAUUAAGUGUGAGGAUAUGCUGGUCCUUGGAUCAGCAGAAGGCACAUGAGGAUCACCCAUGUAAUAUAUUUAU | 97.4 | 493 |  |  |
| UACAGACAUGAGGAUCACCCAUGUGAGGAUAUCGGUACCGAUGGCAUAAUCUGCUCGGCGAGAAGGCACAGUGU | 28 | 48.4 |  |  |
| UACAUCGGAGGAUAUACAUGAGGAUCACCCAUGUGAGUGUAAGGGAGCGUAAGCGGGUGUAGAAGGCCGUCUUU | 58.3 | 49.5 |  |  |
| UACAUGAGGAUCACCCAUGUUUUGUCGUGUAUGGUAUUUAUCUAGGAUAUCAUUCUAUUUAGUUAUGAGAAGGAGAAUAUUAAU | 28.1 | 27.4 |  |  |
| UACAUGAGGAUCACCCAUGUUUUGUCGUGUAUGGUAUUUAUCUAGGAUAUCGUGUUAUUUAACCACGAGAAGGAGAGUAUCAAU | 27.5 | 26.7 |  |  |
| UACCACCGCACGGACACGCCGAGUCAGGAUAUACAUGAGGAUCACCCAUGUGAAGGCCGGCUCGUGUAGAAGGGACAGGCGUUG | 5.43 | 6.72 |  |  |
| UACCGCUCUGAAGGAUAUCCACUGGGAUGCUGGAUGUAUGAGCGUACAUGAGGAUCACCCAUGUAGGAGAAGGUCAGGCAUUCC | 5.8 | 7.84 |  |  |
| UACCUCACUUCUUUGACUCACAUGAGGAUCACCCAUGUAAUAUAGGAUAUGCAUUUUAUUUCUUUGCAGAAGGAUAUUAGUUUU | 42.8 | 79.2 |  |  |
| UACUCAUGUGAGAAGGGACGUAUCUCCAUGAGGGCAGGGCUAUUAGGGAAGUCAGGAUAUCACAUGAGGAUCACCCAUGUGACG | 6.91 | 7.33 |  |  |
| UAGAAGUCAGGAUAUGCAUGGCGGGACUUGCGUCGUGGCGUGCAGAAGGGACAUGAGGAUCACCCAUGUAAAGG | 159 | 265 |  |  |
| UAGAAGUCAGGAUAUGCAUGGCGGGACUUGCGUCGUGGCGUGCAGAAGGGACAUGAGGAUCACCCAUGUGGAGA | 117 | 369 |  |  |
| UAGCGCUGUCGAGAGGAUAUGCGGUGAUGGACAUGAGGAUCACCCAUGUUAGCGAUAGCAUUACGGUAGAAGGCUCUACAGCUGU |  |  | 245 | 36 |

| Sequence | apparent Kd [1] [nM] | apparent Kd [2] [nM] | apparent Kd [3] [nM] | apparent Kd [4] [nM] |
| --- | --- | --- | --- | --- |
| UAGCUCUCGGCAGGAUAUCCUGCAUAAUGUCGAGUCCGCGCCCGGACAUGAGGAUCACCCAUGUAGGAGAAGGGCCCACGGGCU | 24.2 | 45.5 |  |  |
| UAGGACUACGUAGGAUAUGUAGUAUAUUACUACAUGAGGAUCACCCAUGUAAGCAUGUUAUUAGGACAGAAGGACGUGGUAAAU |  |  | 43.6 | 13.7 |
| UAGUAUAAGGGCAUUAAACAUGAGGAUCACCCAUGUACGAUAGAGGAUAUGCAUUUCAGUUUAGAGUAGAAGGUUAGAGAAUUG | 39.5 | 41.6 |  |  |
| UAGUGAUUGCAAGGAUAUGCUAGUUUUUAUUUGUGUUUGAUAACAAACAUGAGGAUCACCCAUGUGCAGAAGGUGCUAGAUAUG |  |  | 566 | 510 |
| UAGUUAUUCACAGGAUAUCGCCUCUUAUUACAUGAGGAUCACCCAUGUUUAUUUUGUUACAUGUUCGAGAAGGGUGUAGCCGUU | 345 | 375 |  |  |
| UAUAAGAACGAAGGAUAUGGUUACAUGAGGAUCACCCAUGUAUGUAUAUUGAUCUAGUAUUAUAACCAGAAGGUCGAGAGUAUA | 16.1 | 27.1 |  |  |
| UAUAGGCUAGGAUAUACAACACUUGGUUCGAAUGUUUGGAGACAUGAGGAUCACCCAUGUAGAAGGAGCAUUUC | 64.8 | 190 |  |  |
| UAUAUAUAGUAAGGAUAUGUAAUUAUUUUAUUAACAGAAGGUACUGACAUGAGGAUCACCCAUGUUUUAGUGUGGGCAUGUAGA | 83.5 | 184 |  |  |
| UAUAUAUAGUAAGGAUAUGUAUUAAUUUAAUAAACAGAAGGUACUGACAUGAGGAUCACCCAUGUUUUAGUGUGGGCAUGUAGA | 98 | 140 |  |  |
| UAUAUGUAUGUAGGAUAUGGUAUAUAAAAUAUACCAGAAGGACAUGAGGAUCACCCAUGUAUGAAAUUCCAUAAUAACCGUGUA | 11.3 | 11 |  |  |
| UAUAUGUCAGGAUAUCGAUUGGAAUGGAAUUCAGUUCUGGUUGAGAAGGGACAUGAGGAUCACCCAUGUUUUUC | 37.3 | 171 |  |  |
| UAUAUGUCAGGAUAUCGAUUGGAAUGGAAUUUAGUUUUGGUCGAGAAGGGACAUGAGGAUCACCCAUGUUCCUC | 30.9 | 134 |  |  |
| UAUAUGUCAGGAUAUCGCAACUGCGCGCGCAAGAAUCAUAACGAGAAGGGACAUGAGGAUCACCCAUGUACACU | 18.6 | 25.7 |  |  |
| UAUAUGUCAGGAUAUUAAUUAAGAUGGAAUUUAGUCUUAGUUGAGAAGGGACAUGAGGAUCACCCAUGUUCCUC | 19.7 | 159 |  |  |
| UAUAUGUCAGGAUAUUAGUUGUGUUAGAAUUUAUCUUCUGCUGAGAAGGGACAUGAGGAUCACCCAUGUUCCUC | 14.5 | 16 |  |  |
| UAUAUGUCAGGAUAUUGAUUGGGAUGGAAUUUAGUUUUGGUUAAGAAGGGACAUGAGGAUCACCCAUGUUCCUC | 17.1 | 18.4 |  |  |
| UAUAUGUGAGGAUAUCAGGUGUGCUAGCGAACUGGUACAUCUGAGAAGGCACAUGAGGAUCACCCAUGUAUCUU | 27.7 | 105 |  |  |
| UAUCGAGUAGCAGGAUAUUAUGUGGCUAAUUCCGAGUCUGAUGCUUCACAUGAGGAUCACCCAUGUAAGAAGGGCUAACUCGGG | 26.2 | 63.7 |  |  |
| UAUCGGAGCAGAGGAUAUUACAUGAGGAUCACCCAUGUAUGAACCAAUAGCUGGAAACAGCAAUGUAAGAAGGCUGCUCCGACA | 11.9 | 163 |  |  |
| UAUGAACAUGAGGAUCACCCAUGUGGUAAGAUCACAGGAUAUCACCUCGGACGUGCGAUGUGAGAAGGGUGAUGGU |  |  | 585 | 113 |
| UAUGUAUUCGUAGGAUAUCCGUUGAGACCGUGUGGAGAAGGACGAACAUGAGGAUCACCCAUGUAUCAUGGUGUAGACAAUUUU | 115 | 353 |  |  |
